Assay outcomes from PubChem.
APP 5'UTR act: activates APP 5'UTR luciferase reporter | hit rate 1% among 190,000 | SH-SY5Y APP 5'UTR luciferase reporter, luminescence; zero percent = DMSO vehicle wells | activation, % at 2 µM;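 active = activation above a set limit, based on mean plus 3 SD of controls, cut at about 140% in these data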
STAT1 activator: increases IFN-gamma driven STAT1 reporter signal; NIH 3T3 STAT1-luciferase reporter, luminescence; 100% = IFN-gamma alone, no compound; activation (% of control), % at 5.5 µM; hit rate 2.6% among 200,000; AID 932;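 active = activation above the screen-wide mean activation plus 3 SD, cut at about 130% in these data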
STAT1 blocker: STAT1 signaling inhibition; NIH 3T3 STAT1-luciferase reporter, IFN-gamma, luminescence; inhibition, % at 5.5 µM; hit rate 0.35% among 200,000; AID 920;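 active = inhibition above a set limit, the mean inhibition across all tested compounds plus 3 SD, cut at about 34% in these data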
STAT3 activator: STAT3 signaling activation | activation (% of control), % at 5.6 µM | hit rate 0.91% among 190,000 | U3A cells, IL-6 STAT3-luciferase reporter, luminescence; 100% = signal with IL-6 EC80 alone;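 active = activation above the screen-wide mean of compound activation plus 3 SD, cut at about 130% in these data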
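Test system: STAT3-luciferase reporter U3A cells; Detection: reporter luminescence signal; Times: 1 h compound pre-exposure, 6 h IL-6 stimulation, 37 °C; Benchmarks: IL-6-only high control; Also added: IL-6 stimulus at 33 ng/mL final.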
STAT3 blocker: reduces IL-6 driven STAT3 reporter signal | U3A cells, IL-6 STAT3-luciferase reporter, luminescence; host cell line lacks STAT1 | inhibition, % at 5.5 µM | hit rate 0.89% among 190,000;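 active = inhibition above the mean inhibition across all screened compounds plus 3 SD, cut at about 44% in these data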
NF-kB expr up: NF-kB expression increase, human neuronal cells | AID 1239 | NF-kB reporter expression; stronger effect = higher value | fold change at 12.5 µM | hit rate 1.6% among 190,000; in the data active = fold change above about 3.3
Numbers stand for hits; . = inactive; / = no result shown. A selection: hits, their analogues and other compounds. The true share with any hit is near 4.9%.

SMILES | APP 5'UTR act | STAT1 activator | STAT1 blocker | STAT3 activator | STAT3 blocker | NF-kB expr up
CC(C)(C)C1CCC(=NOC(=O)c2ccc(F)cc2)CC1 (configuration not stated) | . | . | . | . | . | .
CCS(=O)(=O)Nc1cccc(-c2nc3cccnc3s2)c1C | . | . | . | . | . | .
CCOc1ccc(N(CC(=O)NN=C2CCCC2)S(C)(=O)=O)cc1 | . | . | . | . | . | .
CC1CCN(C(=S)NCCc2ccccc2)CC1 | . | . | . | . | . | 3.37
Cc1c(NC(=O)COC(=O)c2ccc(Br)o2)c(=O)n(-c2ccccc2)n1C | . | . | . | . | . | .
O=C(OC(C(=O)NC1CCCC1)c1ccncc1)C1=Cc2ccccc2OC1 (configuration not stated) | . | . | . | . | . | .
Cc1ccccc1C1CC(c2cccs2)Nc2nnnn21 (configuration not stated) | . | . | . | . | . | .
CCN1/C(=C/C=C/c2oc3ccc(-c4ccccc4)cc3[n+]2CC)Oc2ccc(-c3ccccc3)cc21 | . | . | 60.2 | . | 54.1 | .
CC(C)Oc1ccc(Nc2ncnc3ccccc23)cc1 | . | 144.3 | . | . | . | .
N#C/C(=C\c1ccc(OCc2ccc(C(=O)O)cc2)cc1)C(=O)N1CCOCC1 | . | . | 69 | . | 89 | 7
Cc1ccc(C)c(OCCOCCN2CCOCC2)c1 | . | . | . | . | . | .
O=C(CCc1ccccc1)Nc1ccc2ccccc2n1 | 140.4 | 149.3 | . | . | . | 5.32
